The source of these data is ChEMBL document CHEMBL1138748, “A prodrug approach toward the development of water soluble fluoroquinolones and structure--activity relationships of quinoline-3-carboxylic acids” (2004).

≈ marks a conversion by molar mass, not a printed value.

What is called MIC is the lowest concentration that inhibits growth of the organism. High values mean a need for much substance, low ones inhibition by little substance.

Assay type in all cases: functional
The test system of assay [1] is Staphylococcus aureus. Nature of the assay: Antibacterial activity against Staphylococcus aureus strain St au 33591 MRSA. The method in brief: (§1)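 Broth microdilution MIC run to NCCLS standards: serial 2-fold dilutions in cation-adjusted Mueller–Hinton broth, inoculum ~5 × 10^5 CFU/mL, incubated 35 °C for 18–24 h. Trays were read by eye, and the MIC was taken as the lowest concentration giving complete growth inhibition (no visible turbidity).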

Assay [2] relates to Enterococcus faecalis. Nature of the assay: Antibacterial activity against Enterococcus faecalis strain 29212. The method in brief:
as §1

Assay [3] has as its system Enterococcus faecalis. Nature of the assay: Antibacterial activity against Enterococcus faecalis. The essentials:
as §1

Assay [4] concerns Staphylococcus aureus. Briefly: Antibacterial activity against Staphylococcus aureus strain St au 29213. The essentials: as §1
Assay [5] has as its system Pseudomonas aeruginosa. Briefly: Antibacterial activity against Pseudomonas aeruginosa strain 27853. The method in brief:
as §1

Assay [6] has as its system Staphylococcus aureus. Briefly: Antibacterial activity against methicillin susceptible Staphylococcus aureus. The method in brief:
(§2)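 Broth microdilution per NCCLS standards: serial 2-fold dilutions in cation-adjusted Mueller–Hinton broth, inoculum ~5 × 10^5 CFU/mL, 35 °C for 18–24 h, visual read; MIC = lowest concentration giving complete growth inhibition (no visible turbidity). Reference strains, e.g. S. aureus 29213 (susceptible) and 33591 (MRSA).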

For assay [7], the system named is Escherichia coli. Briefly: Antibacterial activity against Escherichia coli strain 25922. The essentials: as §1
In assay [8] the test system is Pseudomonas aeruginosa. Nature of the assay: Antibacterial activity against Pseudomonas aeruginosa. The essentials: as §1
Assay [9] relates to Staphylococcus aureus. Briefly: Antibacterial activity against methicillin resistant Staphylococcus aureus. The essentials:
as §2

The test system of assay [10] is Escherichia coli. Nature of the assay: Antibacterial activity against Escherichia coli. The method in brief:
as §1

Assay [11] relates to Staphylococcus aureus. Briefly: Antibacterial activity against Staphylococcus aureus strain 29213. The essentials: as §1

`CN1CCN(c2cc3c(cc2F)c(=O)c(C(=O)O)cn3-c2ccc(O)cc2)CC1`: the minimal inhibitory concentration (MIC) against Staphylococcus aureus [1] is 0.2 µg/mL (≈ 0.503 µM); in the assay with Enterococcus faecalis [2], 0.78 µg/mL (≈ 1.96 µM); with Enterococcus faecalis [3], 0.78 µg/mL (≈ 1.96 µM); against Staphylococcus aureus [4], 0.1 µg/mL (≈ 0.252 µM); against Pseudomonas aeruginosa [5], 0.78 µg/mL (≈ 1.96 µM); against Staphylococcus aureus [6], 0.1 µg/mL (≈ 0.252 µM). The MIC with Escherichia coli [7] is less than 0.05 µg/mL; with Pseudomonas aeruginosa [8] it was 0.78 µg/mL (≈ 1.96 µM); with Staphylococcus aureus [9] it was 0.1 µg/mL (≈ 0.252 µM); in the assay with Escherichia coli [10], 0.05 µg/mL (≈ 0.126 µM).
As to `O=C(O)c1cn(-c2ccc(O)cc2)c2cc(N3CCNCC3)c(F)cc2c1=O`, the minimal inhibitory concentration (MIC) against Staphylococcus aureus [1] was determined as 0.4 µg/mL (≈ 1.04 µM); in the assay on Enterococcus faecalis [2] it was 6.25 µg/mL (≈ 16.3 µM); in the assay with Pseudomonas aeruginosa [5], 1.56 µg/mL (≈ 4.07 µM); with Escherichia coli [7] it was 0.4 µg/mL (≈ 1.04 µM); in the assay with Staphylococcus aureus [11] it was 0.78 µg/mL (≈ 2.03 µM).
Consider `CN1CCN(c2cc3c(cc2F)c(=O)c(C(=O)O)cn3-c2ccc(OP(=O)(O)O)cc2)CC1`, for which the minimal inhibitory concentration (MIC) with Enterococcus faecalis [3] is 25 µg/mL (≈ 52.4 µM); with Staphylococcus aureus [6] it was 1.56 µg/mL (≈ 3.27 µM); against Pseudomonas aeruginosa [8] it was 50 µg/mL (≈ 105 µM); against Staphylococcus aureus [9], 0.78 µg/mL (≈ 1.63 µM); in the assay with Escherichia coli [10], 0.2 µg/mL (≈ 0.419 µM).
For the compound `O=C(O)c1cn(C2CC2)c2cc(N3CCNCC3)c(F)cc2c1=O` [CIPROFLOXACIN], the figures for the MIC against Enterococcus faecalis [3], in the assay on Staphylococcus aureus [6] and against Staphylococcus aureus [9] were 1 µg/mL (≈ 3.02 µM), 0.25 µg/mL (≈ 0.754 µM) and 0.5 µg/mL (≈ 1.51 µM), respectively.
As to `C[C@@H]1CN(c2nc3c(cc2F)c(=O)c(C(=O)O)cn3-c2ccc(O)cc2)C[C@H](C)N1`, the MIC against Staphylococcus aureus [1] turned out to be 6.25 µg/mL (≈ 15.2 µM); against Enterococcus faecalis [2] it was 12.5 µg/mL (≈ 30.3 µM); against Staphylococcus aureus [4], 3.13 µg/mL (≈ 7.59 µM); in the assay with Pseudomonas aeruginosa [5], 6.25 µg/mL (≈ 15.2 µM); against Escherichia coli [7], 0.4 µg/mL (≈ 0.97 µM).
Turning to `CC1CNCCN1c1nc2c(cc1F)c(=O)c(C(=O)O)cn2-c1ccc(O)cc1` (stereo not drawn), the MIC against Staphylococcus aureus [1] came to 0.78 µg/mL (≈ 1.96 µM); against Enterococcus faecalis [2], 6.25 µg/mL (≈ 15.7 µM); with Staphylococcus aureus [4], 0.78 µg/mL (≈ 1.96 µM); in the assay on Pseudomonas aeruginosa [5] it was 6.25 µg/mL (≈ 15.7 µM); with Escherichia coli [7], 0.78 µg/mL (≈ 1.96 µM).
For `NCC1CCN(c2nc3c(cc2F)c(=O)c(C(=O)O)cn3-c2ccc(O)cc2)C1` (stereo not drawn), the minimal inhibitory concentration (MIC) against Staphylococcus aureus [1] came out at 1.56 µg/mL (≈ 3.92 µM); against Enterococcus faecalis [2], 3.13 µg/mL (≈ 7.86 µM); with Staphylococcus aureus [4], 0.4 µg/mL (≈ 1 µM); in the assay on Pseudomonas aeruginosa [5] it was 6.25 µg/mL (≈ 15.7 µM); in the assay on Escherichia coli [7], 3.13 µg/mL (≈ 7.86 µM).
With `COc1c(N2CC3CC2CN3)c(F)cc2c(=O)c(C(=O)O)cn(-c3ccc(O)cc3)c12` (stereo not drawn), the MIC in the assay with Staphylococcus aureus [1] was 3.13 µg/mL (≈ 7.36 µM); in the assay on Enterococcus faecalis [2], greater than 50 µg/mL; against Staphylococcus aureus [4], 6.25 µg/mL (≈ 14.7 µM); against Pseudomonas aeruginosa [5], 12.5 µg/mL (≈ 29.4 µM); against Escherichia coli [7] it was 6.25 µg/mL (≈ 14.7 µM).
With `COc1c(N2CC3CCCNC3C2)c(F)cc2c(=O)c(C(=O)O)cn(-c3ccc(O)cc3)c12` (stereo not drawn), the MIC against Staphylococcus aureus [1] was 0.78 µg/mL (≈ 1.72 µM); with Enterococcus faecalis [2], 12.5 µg/mL (≈ 27.6 µM); with Staphylococcus aureus [4], 0.78 µg/mL (≈ 1.72 µM); in the assay with Pseudomonas aeruginosa [5], 6.25 µg/mL (≈ 13.8 µM); with Escherichia coli [7], 1.56 µg/mL (≈ 3.44 µM).
For `N[C@@H]1[C@H]2CN(c3nc4c(cc3F)c(=O)c(C(=O)O)cn4-c3ccc(O)cc3)C[C@@H]12`, the MIC against Staphylococcus aureus [1] was found to be 0.2 µg/mL (≈ 0.505 µM); in the assay with Enterococcus faecalis [2], 0.78 µg/mL (≈ 1.97 µM); in the assay with Staphylococcus aureus [4], 0.2 µg/mL (≈ 0.505 µM); in the assay on Pseudomonas aeruginosa [5] it was 0.78 µg/mL (≈ 1.97 µM); with Escherichia coli [7], 0.1 µg/mL (≈ 0.252 µM).
